Laboratory results as given in ChEMBL document CHEMBL4033676, “Design, synthesis and biological evaluation of 3,4-dihydro-2(1H)-quinoline-O-alkylamine derivatives as new multipotent cholinesterase/monoamine oxidase inhibitors for the treatment of Alzheimer's disease” (Bioorg Med Chem, 2017).
The source made the active and inactive calls. The calls are words filed in the database; no cut-off is given here.

Assays:
physchem = settings: PAMPA
Rattus norvegicus [1] = species on record: Rattus norvegicus; assay: Selectivity index, ratio of IC50 for rat serum BuChE to IC50 for 5% rat cortex homogenate AChE
Acetylcholinesterase [2] = target: Acetylcholinesterase (Electrophorus electricus, UniProt O42275); assay: Inhibition of electric eel AChE using acetylthiocholine chloride as substrate after 15 mins by Ellman's method
Sequence of Acetylcholinesterase (Electrophorus electricus, UniProt O42275) (O42275 whole entry): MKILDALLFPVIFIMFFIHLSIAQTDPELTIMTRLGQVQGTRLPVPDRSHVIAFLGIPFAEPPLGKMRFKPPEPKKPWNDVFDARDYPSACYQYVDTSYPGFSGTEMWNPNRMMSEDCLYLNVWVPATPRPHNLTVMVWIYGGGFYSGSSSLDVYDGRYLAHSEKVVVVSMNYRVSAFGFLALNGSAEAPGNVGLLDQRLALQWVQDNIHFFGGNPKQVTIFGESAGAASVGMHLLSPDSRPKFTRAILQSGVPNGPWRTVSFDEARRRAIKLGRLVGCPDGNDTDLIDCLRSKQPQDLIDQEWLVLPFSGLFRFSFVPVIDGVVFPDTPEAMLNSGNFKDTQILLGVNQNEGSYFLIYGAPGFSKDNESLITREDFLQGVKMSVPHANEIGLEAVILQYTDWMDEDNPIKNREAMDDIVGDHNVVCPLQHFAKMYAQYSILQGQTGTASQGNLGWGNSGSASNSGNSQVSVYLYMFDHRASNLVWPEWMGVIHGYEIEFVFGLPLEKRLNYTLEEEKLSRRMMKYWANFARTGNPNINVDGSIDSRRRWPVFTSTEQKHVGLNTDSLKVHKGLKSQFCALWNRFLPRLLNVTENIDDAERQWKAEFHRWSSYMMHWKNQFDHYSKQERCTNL

Cholinesterase = Cholinesterase (Equus caballus, UniProt P81908); assay: Inhibition of equine serum BuChE using butyrylthiocholine chloride as substrate after 15 mins by Ellman's method
Sequence of Cholinesterase (P81908 whole entry): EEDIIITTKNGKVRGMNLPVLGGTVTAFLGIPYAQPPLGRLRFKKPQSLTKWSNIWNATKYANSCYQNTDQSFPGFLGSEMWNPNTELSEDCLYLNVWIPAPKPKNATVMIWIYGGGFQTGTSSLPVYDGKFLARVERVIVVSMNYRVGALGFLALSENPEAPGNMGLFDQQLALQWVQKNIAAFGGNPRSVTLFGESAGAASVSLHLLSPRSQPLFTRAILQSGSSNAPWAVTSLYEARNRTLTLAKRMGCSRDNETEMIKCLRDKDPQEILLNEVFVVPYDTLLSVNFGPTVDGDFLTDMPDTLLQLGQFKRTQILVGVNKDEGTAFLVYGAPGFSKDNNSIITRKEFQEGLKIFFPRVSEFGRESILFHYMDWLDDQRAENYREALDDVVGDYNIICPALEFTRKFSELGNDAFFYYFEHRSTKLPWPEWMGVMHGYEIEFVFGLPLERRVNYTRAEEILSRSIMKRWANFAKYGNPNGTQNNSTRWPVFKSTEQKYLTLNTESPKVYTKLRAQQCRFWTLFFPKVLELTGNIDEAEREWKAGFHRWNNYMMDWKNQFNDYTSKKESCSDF
How it was run: (§1)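 Ellman assay. Equine serum or rat serum BuChE pre-incubated with test compound at various concentrations (DMSO <1%) in 0.1 M phosphate buffer pH 8.0 for 15 min at 37°C. DTNB (0.2%) added, absorbance read at 412 nm. Inhibition % = (1−Ai/Ac)×100. IC50 is the mean of three independent experiments, each run in triplicate.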

Acetylcholinesterase [3] = target: T1, Acetylcholinesterase (Rattus norvegicus, UniProt P37136)
T1 sequence (P37136 whole entry): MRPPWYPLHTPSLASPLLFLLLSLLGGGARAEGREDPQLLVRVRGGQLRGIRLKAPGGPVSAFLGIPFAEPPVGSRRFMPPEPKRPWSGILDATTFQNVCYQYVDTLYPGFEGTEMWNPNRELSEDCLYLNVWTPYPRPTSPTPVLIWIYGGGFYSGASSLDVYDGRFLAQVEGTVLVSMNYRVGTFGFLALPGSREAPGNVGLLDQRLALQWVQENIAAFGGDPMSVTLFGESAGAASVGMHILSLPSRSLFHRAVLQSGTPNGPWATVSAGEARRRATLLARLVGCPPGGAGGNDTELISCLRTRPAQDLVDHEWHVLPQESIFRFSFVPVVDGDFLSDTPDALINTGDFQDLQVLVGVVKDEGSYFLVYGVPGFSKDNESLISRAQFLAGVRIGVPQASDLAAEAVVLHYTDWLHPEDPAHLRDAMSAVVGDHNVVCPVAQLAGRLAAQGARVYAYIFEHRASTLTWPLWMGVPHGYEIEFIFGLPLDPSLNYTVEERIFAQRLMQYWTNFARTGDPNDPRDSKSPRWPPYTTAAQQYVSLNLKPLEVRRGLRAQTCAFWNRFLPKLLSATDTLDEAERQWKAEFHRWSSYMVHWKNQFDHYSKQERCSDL

[4] = Inhibition of rat serum BuChE using butyrylthiocholine chloride as substrate after 15 mins by Ellman's method
How it was run: as §1

[5] = Selectivity index, ratio of IC50 for equine serum BuChE to IC50 for electric eel AChE
[6] = target: Acetylcholinesterase (Electrophorus electricus) (UniProt O42275); assay: Mixed type inhibition of electric eel AChE using acetylthiocholine iodide as substrate up to 1 uM preincubated for 15 mins followed by substrate addition by Lineweaver-Burk plot analysis
Sequence of Acetylcholinesterase (Electrophorus electricus) (O42275 24-633 limits assumed): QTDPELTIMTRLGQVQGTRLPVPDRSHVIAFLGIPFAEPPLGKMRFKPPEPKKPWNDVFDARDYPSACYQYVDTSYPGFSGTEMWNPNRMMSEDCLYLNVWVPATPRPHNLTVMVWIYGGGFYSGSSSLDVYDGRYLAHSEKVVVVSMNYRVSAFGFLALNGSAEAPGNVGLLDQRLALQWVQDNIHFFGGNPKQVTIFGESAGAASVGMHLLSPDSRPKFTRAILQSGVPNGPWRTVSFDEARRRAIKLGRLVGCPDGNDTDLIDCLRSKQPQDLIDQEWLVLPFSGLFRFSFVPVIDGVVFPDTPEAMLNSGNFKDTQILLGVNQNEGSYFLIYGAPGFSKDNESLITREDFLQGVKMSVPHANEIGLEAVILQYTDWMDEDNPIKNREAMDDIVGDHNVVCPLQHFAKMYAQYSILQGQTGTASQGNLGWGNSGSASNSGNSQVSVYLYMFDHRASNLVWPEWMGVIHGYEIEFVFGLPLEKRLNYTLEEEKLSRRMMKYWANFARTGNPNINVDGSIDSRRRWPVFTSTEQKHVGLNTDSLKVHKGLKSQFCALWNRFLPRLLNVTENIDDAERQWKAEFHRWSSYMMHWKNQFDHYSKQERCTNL
How it was run: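 Purified Electrophorus electricus AChE (0.5 units/mL) in 0.1 M phosphate buffer pH 8.0 with 0.2% DTNB. Three inhibitor concentrations pre-incubated with enzyme for 15 min at 37°C, then acetylthiocholine iodide added at varying concentrations. Hydrolysis followed at 412 nm; no-inhibitor controls run in parallel. Weighted least-squares double-reciprocal analysis; Ki taken from the x-intercept of a secondary slope replot.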

[7] = target: T2, Amine oxidase [flavin-containing] A (Homo sapiens, UniProt P21397); assay: Inhibition of recombinant human MAO-A expressed in baculovirus infected BTI insect cells using kynuramine as substrate after 30 mins by fluorescence assay
T2 sequence (P21397 whole entry): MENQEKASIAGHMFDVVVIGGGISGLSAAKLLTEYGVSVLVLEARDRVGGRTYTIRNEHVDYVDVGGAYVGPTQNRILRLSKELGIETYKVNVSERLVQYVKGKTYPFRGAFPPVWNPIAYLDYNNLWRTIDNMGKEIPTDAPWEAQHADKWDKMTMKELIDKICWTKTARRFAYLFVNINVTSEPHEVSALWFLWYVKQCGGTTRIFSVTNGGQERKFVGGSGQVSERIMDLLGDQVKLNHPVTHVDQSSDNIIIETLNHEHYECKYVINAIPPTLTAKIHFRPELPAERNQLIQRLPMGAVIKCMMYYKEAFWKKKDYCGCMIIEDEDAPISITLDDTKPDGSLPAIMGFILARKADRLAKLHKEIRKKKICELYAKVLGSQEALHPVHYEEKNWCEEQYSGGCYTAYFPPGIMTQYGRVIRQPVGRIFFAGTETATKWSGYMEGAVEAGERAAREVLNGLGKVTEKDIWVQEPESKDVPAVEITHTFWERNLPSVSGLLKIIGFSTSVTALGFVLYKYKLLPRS

[8] = target: T3, Amine oxidase [flavin-containing] B (Homo sapiens, UniProt P27338); assay: biochemical; format: cell-based
T3 sequence (P27338 whole entry): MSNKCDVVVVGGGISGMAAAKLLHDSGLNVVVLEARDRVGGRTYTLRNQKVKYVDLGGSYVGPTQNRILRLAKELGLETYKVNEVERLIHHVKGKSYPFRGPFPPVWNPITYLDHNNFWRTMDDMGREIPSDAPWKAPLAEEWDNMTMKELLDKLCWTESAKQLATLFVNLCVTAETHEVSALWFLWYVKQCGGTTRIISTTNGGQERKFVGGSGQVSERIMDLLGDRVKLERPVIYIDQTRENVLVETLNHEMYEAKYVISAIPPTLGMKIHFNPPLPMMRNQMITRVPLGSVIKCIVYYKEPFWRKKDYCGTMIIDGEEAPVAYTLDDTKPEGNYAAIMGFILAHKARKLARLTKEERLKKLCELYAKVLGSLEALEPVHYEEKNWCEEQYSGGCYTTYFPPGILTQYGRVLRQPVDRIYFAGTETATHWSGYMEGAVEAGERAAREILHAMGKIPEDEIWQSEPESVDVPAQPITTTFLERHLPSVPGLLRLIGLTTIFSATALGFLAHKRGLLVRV

Homo sapiens = species on record: Homo sapiens; assay: Selectivity index, ratio of IC50 for recombinant human MAO-B to IC50 for recombinant human MAO-A
PC-12 [9] = assay: Cytotoxicity against rat PC12 cells assessed as decrease in cell viability up to 10 uM after 24 hrs by MTT assay; format: cell-based; settings: pc-12, 24 h
PC-12 [10] = assay: Cytotoxicity against rat PC12 cells assessed as decrease in cell viability at 100 uM after 24 hrs by MTT assay; format: cell-based; settings: pc-12, 24 h
[11] = target: Acetylcholinesterase (Electrophorus electricus) (UniProt O42275); assay: Inhibition of electric eel AChE at 25 uM using acetylthiocholine chloride as substrate after 15 mins by Ellman's method relative to control
[12] = target: Cholinesterase (Equus caballus) (UniProt P81908); assay: Inhibition of equine serum BuChE at 25 uM using butyrylthiocholine chloride as substrate after 15 mins by Ellman's method relative to control
Sequence of Cholinesterase (Equus caballus) (P81908 whole entry): as the sequence (P81908 whole entry) above

Rattus norvegicus [13] = species on record: Rattus norvegicus; assay: Inhibition of rat serum BuChE at 25 uM using butyrylthiocholine chloride as substrate after 15 mins by Ellman's method relative to control
[14] = target: T4, Acetylcholinesterase (Rattus norvegicus) (UniProt P37136); settings: at 25 µM
T4 sequence (whole entry): T1 sequence (P37136 whole entry)

| Structure (SMILES) | Papp at 18 h, 100 ug/ml (physchem) | Ratio IC50 (Rattus norvegicus [1]) | IC50 (Acetylcholinesterase [2]) | IC50 (Cholinesterase) | IC50 (Acetylcholinesterase [3]) | IC50 [4] | Ratio IC50 [5] | IC50 [7] | IC50 [8] | Ratio IC50 (Homo sapiens) | also measured |
| --- | --- | --- | --- | --- | --- | --- | --- | --- | --- | --- | --- |
| Clc1cccc(Cl)c1N=C1NCCN1 [CLONIDINE] | 5.1 to 5.3 ×10⁻⁶ cm/s | – | – | – | – | – | – | – | – | – | – |
| O=C1CCc2ccc(OCCCCCCN3CCC(Cc4ccccc4)CC3)cc2N1 | 25.6 ×10⁻⁶ cm/s | 1.9 | 0.56 µM | 2.3 µM | 1.9 µM | 3.6 µM | 4.1 | 0.3 µM | 1.4 µM | 4.7 | inhibition [6]: Active; Activity (PC-12 [9]): Non-Toxic; Activity (PC-12 [10]): 87.3% |
| CCn1cc(C(=O)O)c(=O)c2cc(F)c(N3CCNCC3)nc21 [ENOXACIN] | 0.47 to 0.9 ×10⁻⁶ cm/s | – | – | – | – | – | – | – | – | – | – |
| CCn1cc(C(=O)O)c(=O)c2cc(F)c(N3CCNCC3)cc21 [NORFLOXACIN] | 0.1 to 0.42 ×10⁻⁶ cm/s | – | – | – | – | – | – | – | – | – | – |
| Cn1c(=O)c2c(ncn2C)n(C)c1=O [CAFFEINE] | 1.28 to 1.3 ×10⁻⁶ cm/s | – | – | – | – | – | – | – | – | – | – |
| CN1C(C(=O)Nc2ccccn2)=C(O)c2ccccc2S1(=O)=O [PIROXICAM] | 0.72 to 2.5 ×10⁻⁶ cm/s | – | – | – | – | – | – | – | – | – | – |
| Cn1c(=O)c2[nH]cnc2n(C)c1=O.O [THEOPHYLLINE] | 0.1 to 0.12 ×10⁻⁶ cm/s | – | – | – | – | – | – | – | – | – | – |
| CCN(CC)CCCOc1ccc2c(c1)NC(=O)CC2 | – | 1.1 | 11.2 µM | 29.7 µM | 19.2 µM | 20.5 µM | 2.7 | 8.4 µM | 18.6 µM | 2.2 | – |
| CCN(CC)CCCCCOc1ccc2c(c1)NC(=O)CC2 | – | 0.4 | 8.2 µM | 21.9 µM | 34.1 µM | 14.7 µM | 2.7 | 11.4 µM | 8.5 µM | 0.7 | – |
| O=C1CCc2ccc(OCCCCCCN3CCN(c4ccccn4)CC3)cc2N1 | – | 1.4 | 19.1 µM | 4.1 µM | 34.1 µM | 48.2 µM | 0.2 | 5.6 µM | 11.3 µM | 2 | – |
| O=C1CCc2ccc(OCCCCN3CCN(c4ccccn4)CC3)cc2N1 | – | 1.9 | 13.8 µM | 8.4 µM | 21 µM | 40 µM | 0.6 | 6.9 µM | 10.1 µM | 1.5 | – |
| O=C1CCc2ccc(OCCCCN3CCCCC3)cc2N1 | – | 2 | 11.8 µM | 15.7 µM | 11.6 µM | 22.8 µM | 1.3 | 9.5 µM | 6.4 µM | 0.7 | – |
| O=C1CCc2ccc(OCCCCCCN3CCc4ccccc4C3)cc2N1 | – | 1.1 | 8.2 µM | 1.2 µM | 10.8 µM | 11.7 µM | 0.1 | 3.4 µM | 4.4 µM | 1.3 | – |
| CC(C)N1CCN(CCCCOc2ccc3c(c2)NC(=O)CC3)CC1 | – | 1 | 1 µM | 4.5 µM | 3.6 µM | 3.7 µM | 4.4 | 14.3 µM | 7.6 µM | 0.5 | – |
| C#CCN(CCCCCOc1ccc2c(c1)NC(=O)CC2)Cc1ccccc1 | – | 2.1 | 19.4 µM | 7 µM | 14.3 µM | 29.6 µM | 0.4 | 8.9 µM | 8.3 µM | 0.9 | – |
| O=C1CCc2ccc(O)cc2N1 | – | – | – | – | – | – | – | – | – | – | inhibition [11]: < 5%; inhibition [12]: < 5%; inhibition (Rattus norvegicus [13]): < 5%; inhibition [14]: < 5% |
